Data on one compound can be found in ChEMBL document CHEMBL4364314, “Design, synthesis and biological evaluation of 6-deoxy O-spiroketal C-arylglucosides as novel renal sodium-dependent glucose cotransporter 2 (SGLT2) inhibitors for the treatment of type 2 diabetes” (Eur J Med Chem, 2019).

In data set [1] the test system is Rattus norvegicus. The data set can be described thus: Effect on urinary volume in Sprague-Dawley rat at 1 mg/kg, po administered as single dose measured after 24 hrs (reference value: 24.17 +/- 7.11 mL). The format is ADME, organism-based. Particulars: in vivo.
The target of data set [2] is T1, Sodium/glucose cotransporter 2 (Homo sapiens, UniProt P31639).
T1 sequence (P31639 whole entry): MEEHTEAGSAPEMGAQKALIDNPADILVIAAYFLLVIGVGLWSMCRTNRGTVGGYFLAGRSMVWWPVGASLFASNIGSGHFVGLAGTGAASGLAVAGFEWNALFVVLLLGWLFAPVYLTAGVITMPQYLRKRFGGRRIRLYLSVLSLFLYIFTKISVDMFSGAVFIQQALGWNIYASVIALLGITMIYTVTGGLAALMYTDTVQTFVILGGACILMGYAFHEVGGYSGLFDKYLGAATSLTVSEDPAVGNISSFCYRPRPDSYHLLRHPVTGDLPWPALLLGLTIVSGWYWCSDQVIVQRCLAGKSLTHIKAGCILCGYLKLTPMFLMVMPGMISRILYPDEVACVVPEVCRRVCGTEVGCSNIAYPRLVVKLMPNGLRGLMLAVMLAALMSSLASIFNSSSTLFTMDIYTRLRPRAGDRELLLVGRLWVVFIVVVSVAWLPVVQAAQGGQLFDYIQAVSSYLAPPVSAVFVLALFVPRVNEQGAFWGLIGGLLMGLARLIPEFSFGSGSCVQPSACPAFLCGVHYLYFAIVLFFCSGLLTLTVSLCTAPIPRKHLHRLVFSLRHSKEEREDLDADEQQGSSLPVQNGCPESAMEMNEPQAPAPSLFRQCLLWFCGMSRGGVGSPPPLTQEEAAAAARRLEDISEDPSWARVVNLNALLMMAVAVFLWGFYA
The data set can be described thus: Inhibition of human full length SGLT2 expressed in NIH3T3 cells measured after 1 hr in presence of [14C]-methyl-alpha -D-glucopyranoside by scintillation counter method. The format is cell-based. A digest of the protocol:
(§1)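 Stable NIH3T3 lines from retroviral transduction of full-length hSGLT1 or hSGLT2 (pBABE-puro, 8 µg/mL polybrene, puromycin 2 µg/mL selection for 2 weeks). Cells plated 2 days ahead, 2 mmol/L sodium butyrate added day 2. Read by scintillation counting. Compound-free buffer served as negative control, sodium-free N-methyl-glucamine buffer as blank.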

Data set [3] is described as follows: Tmax in mouse at 10 mg/kg, po administered as single dose. The format is ADME, organism-based. Particulars: in vivo. A digest of the protocol: (§2)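 Mouse pharmacokinetics after a single intravenous dose of 2 mg/kg or a single oral dose of 10 mg/kg. Plasma parameters derived for each route; oral bioavailability calculated by comparing the two routes.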
A short description of data set [4]: Half-life in mouse at 2 mg/kg, iv administered as single dose. The format is ADME, organism-based. The conditions noted are these: in vivo. An outline of the steps:
as §2

Data set [5] relates to Mus musculus. The data set can be described thus: Effect on urine glucose excretion in C57BL/6J mouse at 1 mg/kg, po administered as single dose measured after 24 hrs assessed per 100 grams (reference value: 0.84 +/- 0.40 mg ). The format is functional.
The nature of data set [6]: AUCinfinity in mouse at 2 mg/kg, iv administered as single dose. The format is ADME, organism-based. Also on record: dose 2 mg/kg, route intravenous, time infinity. Particulars: in vivo. An outline of the steps: as §2
The nature of data set [7]: Cmax in mouse at 10 mg/kg, po administered as single dose. The format is ADME, organism-based. Also on record: dose 10 mg/kg, route oral. The conditions noted are these: in vivo. An outline of the steps:
as §2

Data set [8] has as its system Rattus norvegicus. Briefly: Effect on urine glucose excretion in Sprague-Dawley rat 1 mg/kg, po administered as single dose measured after 24 hrs assessed per 100 grams (reference value: 0.51 +/- 0.40 mg). Type of data set: functional.
The nature of data set [9]: Mean residence time infinity in mouse at 2 mg/kg, iv administered as single dose. The conditions noted are these: in vivo. Type of data set: ADME, organism-based. A digest of the protocol:
as §2

For data set [10], the system named is Mus musculus. The data set can be described thus: Effect on urinary volume in C57BL/6J mouse at 1 mg/kg, po administered as single dose measured after 24 hrs (reference value: 1.24 +/- 0.45 mL). Type of data set: ADME, organism-based. The conditions noted are these: in vivo.
Data set [11] is described as follows: Mean residence time infinity in mouse at 10 mg/kg, po administered as single dose. Type of data set: ADME, organism-based. Particulars: in vivo. A digest of the protocol:
as §2

The target of data set [12] is T2, Sodium/glucose cotransporter 1 (Homo sapiens, UniProt P13866).
T2 sequence (P13866 whole entry): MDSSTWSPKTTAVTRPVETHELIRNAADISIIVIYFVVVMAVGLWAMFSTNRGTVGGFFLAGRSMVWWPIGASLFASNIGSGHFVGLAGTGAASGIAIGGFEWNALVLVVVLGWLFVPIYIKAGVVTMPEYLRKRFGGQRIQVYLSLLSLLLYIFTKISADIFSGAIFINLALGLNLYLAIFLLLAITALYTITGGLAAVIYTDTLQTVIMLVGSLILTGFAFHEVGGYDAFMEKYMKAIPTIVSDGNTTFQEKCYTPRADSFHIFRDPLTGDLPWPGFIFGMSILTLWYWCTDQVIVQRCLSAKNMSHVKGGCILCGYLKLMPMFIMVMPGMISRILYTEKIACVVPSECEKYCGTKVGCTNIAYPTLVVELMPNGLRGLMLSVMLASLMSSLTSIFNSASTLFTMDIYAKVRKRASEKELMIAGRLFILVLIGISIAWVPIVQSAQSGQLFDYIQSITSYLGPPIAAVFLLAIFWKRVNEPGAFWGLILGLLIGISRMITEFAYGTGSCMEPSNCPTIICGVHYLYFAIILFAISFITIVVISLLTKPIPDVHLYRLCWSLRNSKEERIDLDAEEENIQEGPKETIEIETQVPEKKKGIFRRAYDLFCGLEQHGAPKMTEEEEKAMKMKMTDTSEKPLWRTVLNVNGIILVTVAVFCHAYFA
Briefly: Inhibition of human full length SGLT1 expressed in NIH3T3 cells measured after 1 hr in presence of [14C]-methyl-alpha -D-glucopyranoside by scintillation counter method. The format is cell-based. An outline of the steps: as §1

The nature of data set [13]: AUClast in mouse at 2 mg/kg, iv administered as single dose. Type of data set: ADME, organism-based. On the set-up: dose 2 mg/kg, route intravenous, time 0 - last. The conditions noted are these: in vivo. A digest of the protocol: as §2
For a further data set, the species on record is Homo sapiens. The data set can be described thus: Selectivity ratio of IC50 for human full length SGLT1 to IC50 for human full length SGLT2. A digest of the protocol: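 Ratio of IC50 at hSGLT1 to IC50 at hSGLT2, both from the [14C]methyl-α-D-glucopyranoside uptake assay in stably transfected NIH3T3 cells.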
The nature of data set [14]: AUCinfinity in mouse at 10 mg/kg, po administered as single dose. Type of data set: ADME, organism-based. Also on record: dose 10 mg/kg, time infinity, route oral. Particulars: in vivo. An outline of the steps:
as §2

The nature of data set [15]: Half-life in mouse at 10 mg/kg, po administered as single dose. The format is ADME, organism-based. The conditions noted are these: in vivo. An outline of the steps:
as §2

The nature of data set [16]: Clearance in mouse at 2 mg/kg, iv administered as single dose. The format is ADME, organism-based. Particulars: in vivo. A digest of the protocol: as §2
Data set [17] has as its system Mus musculus. Briefly: Hypoglycemic activity in orally dosed C57BL/6J mouse assessed as glucose tolerance improvement administered as single dose measured after 120 mins post glucose challenge by OGTT. Type of data set: functional, organism-based. An outline of the steps:
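Male mice fasted overnight (14 h), then gavaged with 1 or 3 mg/kg or vehicle (0.9% NaCl, 0.5% methyl cellulose); n = 8. Glucose 3 g/kg given by gavage 2 h later. Blood glucose taken at -120, 0, 15, 30, 60, 90 and 120 min. AUC0-2 h by trapezoidal rule; t-test against vehicle.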

The test system of data set [18] is Mus musculus. Briefly: Effect on urine glucose concentration in C57BL/6J mouse at 1 mg/kg, po administered as single dose measured after 24 hrs by glucose oxidase method (reference value: 0.74 +/- 0.14 mmol/L). Type of data set: functional.
A short description of data set [19]: Volume of distribution at steady state in mouse at 2 mg/kg, iv administered as single dose. Particulars: in vivo, read-out: Vdss. Type of data set: ADME, organism-based. A digest of the protocol:
as §2

Data set [20] has as its system Rattus norvegicus. Briefly: Effect on urine glucose concentration in Sprague-Dawley rat at 1 mg/kg, po administered as single dose measured after 24 hrs by glucose oxidase method (reference value: 0.28 +/- 0.16 mmol/L). The format is functional.
The nature of data set [21]: Oral bioavailability in mouse at 10 mg/kg administered as single dose. The conditions noted are these: in vivo. Type of data set: ADME, organism-based. A digest of the protocol:
as §2

The nature of data set [22]: AUClast in mouse at 10 mg/kg, po administered as single dose. The format is ADME, organism-based. Also on record: dose 10 mg/kg, time 0 - last, route oral. Particulars: in vivo. An outline of the steps:
as §2

As to `CCc1ccc(Cc2cc3c(cc2C)CO[C@]32O[C@H](C)[C@@H](O)[C@H](O)[C@H]2O)s1`, the Activity in the data set with Rattus norvegicus [1] is 24.67 mL; in the data set on Mus musculus [5] it was 110.53 mg; in the data set with Rattus norvegicus [8], 134.23 mg; with Mus musculus [10], 1.21 mL; in the data set on Mus musculus [17], “Dose-dependent effect”; in the data set with Mus musculus [18], 92.99 mmol/L. The same compound displayed an Activity in the data set with Rattus norvegicus [20] of 93.8 mmol/L. Further, the IC50 in [2] came to 4.5 nM; in [12], 1000 nM. Moreover, the time to peak (Tmax) in [3] worked out at 0.33 h. Besides, the half-life in data set [4] is 10.8 h; in [15], 5.95 h. The AUC(0-inf) was determined as 2320 ng·h/mL in data set [6] and 5580 ng·h/mL in [14]. This compound also displayed a Cmax in data set [7] of 740 ng/mL. For the same compound, the MRT inf in data set [9] amounted to 13.1 h; in data set [11], 8.9 h. The results for the AUC(0-t) in data set [13] and in [22] were 1130 ng·h/mL and 3010 ng·h/mL, respectively. For the same compound, the Ratio IC50 in the data set filed under Homo sapiens is 216. Moreover, the clearance in data set [16] came out at 19.9 mL/min/kg. Besides, the Vd in data set [19] amounted to 10.1 L/kg. In [21], this compound showed a bioavailability of 53.4%.

In general, IC50 refers to the midpoint of a concentration-inhibition curve. As a reminder, the Tmax is the time from dosing to the highest level. As usually defined, the half-life is how long it takes for the measured level to halve. A high value points to slow decline. For orientation: AUC(0-inf) means the area under the concentration-time curve extrapolated to infinity. Broadly, the Cmax is the peak of the concentration-time curve. Usually MRT inf stands for a mean duration of stay, worked out from the concentration-time curve. By AUC(0-t) is commonly meant the area under the concentration-time curve up to a stated or last time point. High values mean more exposure, low ones less exposure. By clearance is commonly meant the volume of plasma or blood freed of the substance per unit of time. A high value points to a high capacity for elimination. A word on the bioavailability: it is dose-corrected exposure relative to a reference, in per cent. Read a low bioavailability as little systemic uptake.
